Source: ChEMBL document CHEMBL1152148, “Exploring 8-benzyl pteridine-6,7-diones as inhibitors of glutamate racemase (MurI) in gram-positive bacteria” (Bioorg Med Chem Lett, 2008)
≈ marks a conversion by molar mass, not a printed value.

How the values were obtained:
[1] = Solubility in Tris buffer at pH 8.0 by nephelometry; assay type: physicochemical
Outline: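 Solubility was determined by nephelometry in the assay medium.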

[2] = test system: Staphylococcus aureus; test: Antibacterial activity against Staphylococcus aureus by NCCLS method; assay type: functional
[3] = biological target: T1, Glutamate racemase (Enterococcus faecalis (strain ATCC 700802 / V583), UniProt Q836J0); test: Inhibition of Enterococcus faecalis murI assessed as effect on conversion of D-glutamate to L-glutamate at pH 8.0 by HPLC
T1 sequence (Q836J0 whole entry): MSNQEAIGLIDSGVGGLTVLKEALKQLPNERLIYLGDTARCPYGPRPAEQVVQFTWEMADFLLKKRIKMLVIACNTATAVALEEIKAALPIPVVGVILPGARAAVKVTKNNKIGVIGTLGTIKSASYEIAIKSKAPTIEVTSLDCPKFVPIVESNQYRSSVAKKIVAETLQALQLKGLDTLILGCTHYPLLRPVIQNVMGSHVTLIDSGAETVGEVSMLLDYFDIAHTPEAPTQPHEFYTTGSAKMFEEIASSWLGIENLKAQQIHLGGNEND
Outline: (§1)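 IC50 determined against the MurI isozyme at pH 8 in Tris buffer containing polyethylene glycol, dithiothreitol and D-glutamate substrate. Conversion of D- to L-glutamate was followed by HPLC, with chiral separation of the glutamate enantiomers on a D-penicillamine column.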

[4] = Inhibition of Staphylococcus aureus murI assessed as effect on conversion of D-glutamate to L-glutamate at pH 8.0 by HPLC; outline: as §1
[5] = Inhibition of Enterococcus faecium murI assessed as effect on conversion of D-glutamate to L-glutamate at pH 8.0 by HPLC

Structure (SMILES)	solubility kinetic [1]	MIC [2]	IC50 [3]	IC50 [4]	IC50 [5]
CCCCSc1nc(N)c2[nH]c(=O)c(=O)n(Cc3ccc(Cl)c(Cl)c3)c2n1	3.1 µM (≈ 1.32 µg/mL)	> 64 µg/mL	0.65 µM	< 1.5 µM	–
Nc1nc(SCCc2ccccc2)nc2c1[nH]c(=O)c(=O)n2Cc1ccccc1	3 µM (≈ 1.22 µg/mL)	–	50 µM	11 µM	–
CCCCSc1nc(N)c2[nH]c(=O)c(=O)n(CCCC)c2n1	25 µM (≈ 8.09 µg/mL)	> 64 µg/mL	11 µM	–	–
CCCCSc1nc(N)c2[nH]c(=O)c(=O)n(Cc3cc(OC)cc(OC)c3)c2n1	50 µM (≈ 20.9 µg/mL)	> 64 µg/mL	1.7 µM	14 µM	–
CCCCSc1nc(NCCN2CCOCC2)c2[nH]c(=O)c(=O)n(Cc3ccc(F)cc3)c2n1	50 µM (≈ 24.4 µg/mL)	64 µg/mL (≈ 131 µM)	2.5 µM	25 µM	–
CCCCSc1nc(N2CCN(C)CC2)c2[nH]c(=O)c(=O)n(Cc3ccc(F)cc3)c2n1	25 µM (≈ 11.5 µg/mL)	16 µg/mL (≈ 34.9 µM)	6.1 µM	21 µM	–
CCCCSc1nc(N)c2[nH]c(=O)c(=O)n(Cc3ccc(F)cc3)c2n1	32 µM (≈ 12 µg/mL)	> 64 µg/mL	3.5 µM	5.1 µM	–
CCCCSc1nc(N)c2[nH]c(=O)c(=O)n(Cc3ccccc3)c2n1	25 µM (≈ 8.94 µg/mL)	> 64 µg/mL	2.4 µM	6.4 µM	–
Nc1nc(SC2CCCC2)nc2c1[nH]c(=O)c(=O)n2Cc1ccccc1	12 µM (≈ 4.43 µg/mL)	> 64 µg/mL	1.9 µM	52 µM	–
Nc1nc(SCc2ccccc2)nc2c1[nH]c(=O)c(=O)n2Cc1ccccc1	3 µM (≈ 1.17 µg/mL)	–	21 µM	7.6 µM	–
CCCCSc1nc(NC)c2[nH]c(=O)c(=O)n(Cc3ccc(F)cc3)c2n1	25 µM (≈ 9.74 µg/mL)	8 µg/mL (≈ 20.5 µM)	0.9 µM	3.8 µM	–
CCCCSc1nc(N)c2[nH]c(=O)c(=O)n(Cc3c(F)cccc3F)c2n1	50 µM (≈ 19.7 µg/mL)	> 64 µg/mL	1.5 µM	3.1 µM	–
CCCCSc1nc(N)c2ncn(Cc3ccc([N+](=O)[O-])cc3)c2n1	10 µM (≈ 3.58 µg/mL)	–	7 µM	> 400 µM	18 µM
CCCCSc1nc(N2CC(O)C2)c2[nH]c(=O)c(=O)n(Cc3ccc(F)cc3)c2n1	1.6 µM (≈ 0.69 µg/mL)	> 64 µg/mL	2.1 µM	4 µM	–
CCCCSc1nc(N(C)C)c2[nH]c(=O)c(=O)n(Cc3ccc(F)cc3)c2n1	0.8 µM (≈ 0.323 µg/mL)	4 µg/mL (≈ 9.91 µM)	1.1 µM	–	–
